Assay [1] in a line: inhibitors of TNFa-induced NFkB p65 translocation, primary screen, imaging, HUVEC, MLSMR starter and 10KST1 sets (AID 438;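 active = inhibition above 20% together with a positive visual image hit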;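 note: compound added about 3h40 before a 20 min TNFalpha stimulation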;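 for inhibition: signal is the nuclear over cytoplasmic p65 intensity ratio per well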). Particulars: HUVEC TNFa-induced p65 nuclear translocation; cell count: measured here: nuclei count (cytotoxicity indicator), at 2.08 µM; inhibition: at 2 µM, stronger effect = higher value, 0% TNFa-plus-vehicle, 100% no-TNFa wells.
Assay [2] in a line: inhibitors of mutant huntingtin aggregation, primary screen, imaging, exon1htt(103Q)mCFP cells, high-content imaging (AID 483;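 active = visual image review flags a hit and inhibition of aggregation exceeds 20%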;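 note: compound exposure lasted 3 days before fixation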;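 for nuclei count: percent of the per-plate median nuclei count of sample wells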). To be noted: exon1htt(103Q)mCFP cell line, aggregate imaging, at 2 µM; inhibition of aggregation: stronger effect = higher value; nuclei count: measured here: cell count, toxicity.
Assay [3] in a line: inhibitors of E-selectin induction by TNFa, primary screen, imaging, HUVEC, immunofluorescence, MLSMR starter and 10KST1 sets (AID 487;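 active = visually confirmed hit in the image check and inhibition above 20%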;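 for inhibition: signal is fraction of cell area covered by stained E-selectin grains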;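 for nuclei count: 100% = median nuclei count of all wells on the same plate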). To be noted: HUVEC TNFalpha-induced E-selectin immunofluorescence imaging, at 2 µM; inhibition: stronger effect = higher value; nuclei count: measured here: cell number, toxicity.
Assay [4] concerns the target Voltage-gated potassium channel subunit beta-2 (Rattus norvegicus) (UniProt P62483). In words: KvBeta enzyme negative modulators, primary screen, biochemical, NADPH fluorescence (AID 622;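 active = fluorescence slope higher than the sample average by over 3 SD, cut at about -0.22 in these data, passing the limit was not always enough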;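 note: slope of raw intensity against log time taken from 70 to 1610 s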). To be noted: recombinant KvBeta, 4-cyanobenzaldehyde reduction, at 10 µM, stronger effect = higher value.
Assay [5] shares this target. Description: KvBeta positive modulators, primary screen, biochemical, NADPH fluorescence (AID 623;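 active = NADPH fluorescence slope more negative than the mean of all samples by about 3 SD, 99.7% confidence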;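 note: fluorescence intensity change per second fitted from 20 to 320 s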). To be noted: Recombinant KvBeta, NADPH fluorescence decrease slope, 10 min; at 10 µM; stronger effect = lower value.
Assay [6] addresses Alpha-2C adrenergic receptor (Homo sapiens) (UniProt P18825). Description: modulators of alpha2C/GIRK thallium flux, primary screen, cell-based, HEK293 alpha2C/GIRK1/2 (AID 624).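 Note: slope of fluorescence ratio to pre-addition baseline per second over 15 to 24 s.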 To be noted: thallium flux BTC fluorescence, at 10 µM, actives lie on both sides.
Assay [7] is described as follows: inhibitors of larval lipid processing in zebrafish, primary screen, whole organism, PED6 fluorescence, gall bladder and intestine (AID 686;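 active = a full or partial loss of lipid-probe fluorescence in the fish gall bladder, intestine or both, judged by eye; inactive = no fluorescence loss, or compound toxic to the fish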;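 note: larvae 5 to 7 days old with five fish per well; signal comes from phospholipase A2 cleavage of quenched PED6 carried via bile; overnight exposure to compound and PED6 before scoring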). To be noted: Zebrafish larvae PED6 lipid processing, fluorescence scoring; screened at 20 µM (by protocol). Summed up:
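Doses: 20 µM single dose. Test system: live zebrafish larvae aged 5-7 days, whole organism. Quantity: five larvae per well. Measured by: By-eye fluorescence microscopy. Reagent: ingested quenched lipid PED6 at 100 nM. Read-out: visual per-well fluorescence inhibition score. Times: overnight exposure of larvae to compound plus PED6.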

Assay [8] can be described thus: inhibitors of Sendai virus-induced IRF3 signaling, primary screen, TLR/RLR signaling modifier project, cell-based, Sendai virus stimulus, luciferase, 10K MLSCN set (AID 602276;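 active = inhibition at or above 50% at 10 µM; inactive = inhibition below 50%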;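 note: firefly luciferase from ISG56 promoter only with Renilla not read in this screen; 0% = Sendai virus plus DMSO and 100% = medium plus DMSO without virus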). To be noted: HEK293 RL24 IRF3 luciferase reporter, at 10 µM, stronger effect = higher value. (Reporter assays use an easily measured gene product as a stand-in for the process of interest.)
Assay [9] can be described thus: inhibitors of poly I:C-induced TLR3 signaling, primary screen, cell-based, poly I:C stimulus, luciferase, 10K MLSCN set (AID 602277;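 active = inhibition of the reporter signal at or above 50%; inactive = inhibition below 50%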). To be noted: HEK293-TLR3 RL24 IRF3 luciferase reporter, at 10 µM, stronger effect = higher value.

One may read the inhibition as the relative decrease from the control value, in per cent.

Calls of active or inactive are those of the source.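 Rule for the calls, unless noted: active = fluorescence slope after compound addition differing from the mean of all screened samples at 99.7% confidence, in either direction; inactive = the rest.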

Sequence of Voltage-gated potassium channel subunit beta-2 (Rattus norvegicus) (P62483 whole entry, looked up): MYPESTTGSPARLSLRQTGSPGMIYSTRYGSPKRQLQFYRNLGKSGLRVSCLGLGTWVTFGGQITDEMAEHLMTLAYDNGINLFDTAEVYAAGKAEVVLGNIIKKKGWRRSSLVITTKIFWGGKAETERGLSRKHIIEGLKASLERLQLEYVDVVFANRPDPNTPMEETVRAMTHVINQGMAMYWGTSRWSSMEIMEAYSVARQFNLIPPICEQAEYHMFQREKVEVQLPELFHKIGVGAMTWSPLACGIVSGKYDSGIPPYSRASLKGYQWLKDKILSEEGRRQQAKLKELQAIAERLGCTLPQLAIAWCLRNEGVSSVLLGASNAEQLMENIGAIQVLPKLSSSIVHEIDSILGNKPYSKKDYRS
Sequence of Alpha-2C adrenergic receptor (Homo sapiens) (P18825 whole entry, looked up): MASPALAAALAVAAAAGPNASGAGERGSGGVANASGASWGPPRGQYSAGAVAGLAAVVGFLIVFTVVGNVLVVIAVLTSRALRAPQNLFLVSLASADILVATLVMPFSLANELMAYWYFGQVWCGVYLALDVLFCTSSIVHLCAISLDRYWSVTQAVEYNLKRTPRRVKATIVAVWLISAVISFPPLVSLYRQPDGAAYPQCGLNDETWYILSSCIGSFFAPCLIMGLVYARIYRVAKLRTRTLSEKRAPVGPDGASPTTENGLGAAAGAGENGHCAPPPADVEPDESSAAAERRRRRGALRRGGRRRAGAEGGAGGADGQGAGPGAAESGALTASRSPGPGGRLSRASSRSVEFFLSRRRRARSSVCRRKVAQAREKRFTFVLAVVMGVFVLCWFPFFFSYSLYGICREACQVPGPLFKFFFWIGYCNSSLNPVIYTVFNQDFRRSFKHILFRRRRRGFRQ

For `COc1cccc(N2C(=O)N(c3ccccc3Cl)C3CS(=O)(=O)CC32)c1` (stereo not drawn), in assay [1], the cell count was 366. Besides, the inhibition in assay [1] is -0.4% (inactive); in assay [3], -47.6% (inactive); in [8], 15.6% (inactive); in assay [9], 20% (inactive). Moreover, in assay [2], the inhibition of aggregation was -6% (inactive). The nuclei count in assay [2] came to 118%; in [3] it was 122%. Further, the fluorescence slope in [4] was -0.336 (inactive). Besides, the NADPH fluorescence slope in [5] is -1.8e-05 (inactive). Further, the slope in assay [6] is 0.00497 (inactive). In [7], the compound was called inactive.

On to `C(=N\n1cnnc1)/c1cccc(OCCOc2ccccc2)c1`, for which the cell count in assay [1] was found to be 237. The inhibition in [1] is 7.1% (inactive); in [3], -33.2% (inactive); in [8], -29.6% (inactive); in [9], -51.4% (inactive). For the same compound, in [2], the inhibition of aggregation was 0% (inactive). Further, the nuclei count in assay [2] was 96%; in assay [3] it was 108%. Moreover, in [4], the fluorescence slope is -0.351 (inactive). Besides, the NADPH fluorescence slope in assay [5] was -3.7e-05 (inactive). Besides, the slope in [6] is 0.00586 (inactive). The compound was called inactive in assay [7].

As for `COc1ccc2c3c(c(=O)oc2c1OCC(N)=O)CCCC3`, in assay [1], the cell count is 609. In addition, the inhibition in [1] was -3.8% (inactive); in assay [3], -29.2% (inactive); in assay [8] it was 14% (inactive); in assay [9], 2.31% (inactive). Besides, the inhibition of aggregation in [2] is -17.4% (inactive). In addition, the nuclei count in assay [2] came to 111%; in [3] it was 102%. In addition, in assay [4], the fluorescence slope was -0.0534 (active). Moreover, the NADPH fluorescence slope in [5] was -8.5e-06 (inactive). Further, in assay [6], the slope is 0.00487 (inactive). Also, the call in [7] was inactive.

As for `Cc1ccc(C)n1-c1ccc(-n2cnnn2)cc1`, the cell count in assay [1] was determined as 572. The inhibition in assay [1] is -1.6% (inactive); in [3], -24.4% (inactive); in assay [8], 8.71% (inactive); in assay [9] it was 9.74% (inactive). The inhibition of aggregation in assay [2] was -8.3% (inactive). For the same compound, the figures for the nuclei count in [2] and in [3] were 86.5% and 50.8%, respectively. In addition, the fluorescence slope in assay [4] was -0.366 (inactive). In addition, the NADPH fluorescence slope in assay [5] was -5.9e-05 (inactive). The slope in [6] is 0.00396 (inactive). In addition, the result in [7] was inactive.

`C=CCOC(=O)CC(NC(=O)c1ccccc1)c1ccccc1` (stereo not drawn): the cell count in assay [1] was 510. Besides, the inhibition in assay [1] is 9.6% (inactive); in [3], -231% (inactive); in assay [8] it was 13.9% (inactive); in [9], 99% (active). Also, in [2], the inhibition of aggregation was -15.9% (inactive). Besides, the nuclei count in [2] amounted to 98.4%; in assay [3], 133%. For the same compound, in assay [4], the fluorescence slope is -0.382 (inactive). In addition, in assay [5], the NADPH fluorescence slope was -6.2e-05 (inactive). In addition, the slope in assay [6] is 0.00447 (inactive). For the same compound, the compound was called inactive in [7].

Take `NC(=O)c1ccsc1NC(=O)COC(=O)Cc1ccsc1`: the cell count in assay [1] came out at 246. In addition, the inhibition in [1] was -18.9% (inactive); in assay [3], 26.2% (inactive); in assay [8], 9.36% (inactive); in assay [9], 10.7% (inactive). The inhibition of aggregation in [2] is 17.1% (inactive). The nuclei count in [2] came to 81%; in [3] it was 75.6%. Moreover, the fluorescence slope in [4] was -0.453 (inactive). Further, the NADPH fluorescence slope in assay [5] is -4.6e-05 (inactive). Moreover, the slope in assay [6] was 0.00509 (inactive). Also, in [7], the outcome was inactive.

Take `COc1ccc(N2CCN(C(=O)CSc3ccccc3)CC2)cc1`: the cell count in assay [1] was determined as 393. Besides, the inhibition is -11.8% (inactive) in assay [1], -18.6% (inactive) in assay [3], -14.2% (inactive) in assay [8] and -34.1% (inactive) in [9]. Further, the inhibition of aggregation in assay [2] was 1.5% (inactive). Besides, the nuclei count in assay [2] was 105%; in assay [3] it was 108%. Besides, in assay [4], the fluorescence slope is -0.401 (inactive). Further, the NADPH fluorescence slope in assay [5] is -5.3e-05 (inactive). In assay [6], the slope was 0.00515 (inactive). The result in assay [7] was inactive.

`CCn1nnnc1SCC(=O)N1c2ccccc2CCc2ccccc21`: the cell count in [1] amounted to 568. For the same compound, the inhibition is -4.6% (inactive) in assay [1], -32.7% (inactive) in assay [3], 1.39% (inactive) in [8] and 1.68% (inactive) in [9]. Further, in [2], the inhibition of aggregation is 2% (inactive). Moreover, the nuclei count stood at 96.3% in assay [2] and 117% in [3]. Further, the fluorescence slope in [4] is -0.377 (inactive). Also, the NADPH fluorescence slope in [5] was -5.8e-05 (inactive). Besides, the slope in [6] is 0.00737 (inactive). The compound was called inactive in assay [7].

Regarding `COC(=O)c1[nH]c2ccc(C)cc2c1NC(=O)CN1CCCC(C)(C)C1`, in assay [1], the cell count is 422. Further, the inhibition was 7.3% (inactive) in [1], -330% (inactive) in [3], 8.28% (inactive) in assay [8] and 18% (inactive) in assay [9]. In addition, the inhibition of aggregation in assay [2] is -2.1% (inactive). Moreover, the results for the nuclei count in assay [2] and in assay [3] were 101% and 107%, respectively. In assay [4], the fluorescence slope is -0.37 (inactive). Further, in [5], the NADPH fluorescence slope is -2.6e-05 (inactive). The slope in assay [6] is 0.00452 (inactive). For the same compound, in assay [7], the compound was classed as inactive.

`Cc1cc(NC(=O)Cc2c(F)cccc2Cl)no1`: the cell count in assay [1] worked out at 586. Also, the inhibition in assay [1] is -1.1% (inactive); in assay [3], 34.2% (inactive); in [8], 14.4% (inactive); in [9], 19.6% (inactive). Moreover, in assay [2], the inhibition of aggregation is -15.9% (inactive). In addition, the nuclei count in [2] came to 99.9%; in [3], 94.3%. The fluorescence slope in assay [4] is -0.44 (inactive). Moreover, in assay [5], the NADPH fluorescence slope was -2.5e-05 (inactive). The slope in [6] was 0.00621 (inactive). In [7], the result was inactive.

Turning to `Cc1nnc(NC(=O)CCC(=O)N2CCC(C)CC2)s1`, the cell count in assay [1] was found to be 355. Moreover, the inhibition is -2% (inactive) in assay [1], -84.2% (inactive) in assay [3], 12.2% (inactive) in assay [8] and 14% (inactive) in assay [9]. In addition, in assay [2], the inhibition of aggregation was -13.9% (inactive). In addition, the values for the nuclei count in assay [2] and in assay [3] were 119% and 120%, respectively. The fluorescence slope in assay [4] is -0.465 (inactive). In addition, in assay [5], the NADPH fluorescence slope was -4.6e-05 (inactive). Besides, the slope in [6] was 0.0059 (inactive). For the same compound, in [7], the compound was called inactive.

Take `COCCn1c(C)cc(C(=O)COC(=O)c2ccc(N3CCCC3=O)cc2)c1C`: the cell count in assay [1] amounted to 527. Besides, the inhibition in [1] is -16.9% (inactive); in assay [3] it was 26.9% (inactive); in assay [8], 14.7% (inactive); in assay [9], 26.1% (inactive). In addition, the inhibition of aggregation in assay [2] was 12.8% (inactive). In addition, the nuclei count came out at 97.9% in assay [2] and 103% in [3]. Besides, the fluorescence slope in [4] was -0.329 (inactive). The NADPH fluorescence slope in assay [5] is -7.1e-05 (inactive). In [6], the slope is 0.00515 (inactive). For the same compound, in assay [7], the call was inactive.

As to `CC(=O)Nc1ccccc1OCC(=O)c1cc(C)n(Cc2cccs2)c1C`, the cell count in assay [1] was 425. Besides, the inhibition is -2% (inactive) in assay [1], -54.1% (inactive) in assay [3], 49.5% (inactive) in assay [8] and -26.5% (inactive) in assay [9]. In assay [2], the inhibition of aggregation was -13.7% (inactive). Besides, the nuclei count in assay [2] was determined as 45.4%; in assay [3], 107%. Moreover, the fluorescence slope in assay [4] was -0.475 (inactive). For the same compound, the NADPH fluorescence slope in assay [5] is -4.2e-05 (inactive). In assay [6], the slope was 0.00662 (inactive). Besides, the outcome in assay [7] is “inactive; toxic”.

Regarding `COc1ccc(OC)c(Nc2nc(-c3cccs3)cs2)c1`, in assay [1], the cell count was 333. Moreover, the inhibition in assay [1] is 1.5% (inactive); in [3], -35.5% (inactive); in assay [8] it was 7.1% (inactive); in [9], -5.46% (inactive). For the same compound, the inhibition of aggregation in assay [2] is -9.1% (inactive). In addition, the nuclei count in assay [2] was 104%; in assay [3] it was 110%. Moreover, in assay [4], the fluorescence slope is -0.444 (inactive). Also, the NADPH fluorescence slope in [5] is -6e-05 (inactive). Moreover, the slope in assay [6] was 0.00343 (inactive). The outcome in assay [7] is “active; weak signal in gallbladder and intestine”.

Source of the values: PubChem BioAssay.
